The subject of test [1] is Sclerotinia minor. As to the kind of experiment: Antifungal activity against Sclerotinia minor assessed as color variation of hyphae at 200 ug/ml after 5 days by electron microscopy. Type of test: functional, organism-based. Summed up:
(§1)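 Mycelium disks (10 mm) from stationary-phase cultures were grown on cellophane over PDA at 26 ± 1 °C to log phase. They were then moved to PDA containing compound at 200 µg mL-1 from DMSO stock (final DMSO 0.1%), with 0.1% DMSO controls. Pigmentation was judged visually and photographically against untreated cultures of the same age.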

For test [2], the system named is Pyricularia grisea. As to the kind of experiment: microbe, parasite or virus in culture. Type of test: functional. Particulars: 120 h, read-out: GI.
Test [3] deals with Trichoderma viride. Put plainly: microbe, parasite or virus in culture. Type of test: functional. Conditions: 120 h, read-out: GI.
The subject of test [4] is Botrytis cinerea. As to the kind of experiment: microbe, parasite or virus in culture. Type of test: functional. Particulars: 120 h, read-out: GI.
Test [5] has as its system Berkeleyomyces basicola. Put plainly: Antifungal activity against Thielaviopsis basicola Went assessed as color variation of hyphae at 200 ug/ml after 5 days by electron microscopy. Type of test: functional, organism-based. Summed up: as §1
Test [6] deals with Sclerotinia minor. Put plainly: microbe, parasite or virus in culture. Conditions: 120 h, read-out: GI. Type of test: functional.
The test system of test [7] is Penicillium italicum. As to the kind of experiment: microbe, parasite or virus in culture. Particulars: ATCC 48952, 120 h, read-out: GI. Type of test: functional.
For test [8], the system named is Pyricularia grisea. As to the kind of experiment: microbe, parasite or virus in culture. Type of test: functional. Particulars: 120 h, read-out: GI. This is another data set of the same source.
Test [9] deals with Penicillium italicum. Put plainly: microbe, parasite or virus in culture. Type of test: functional. Conditions: ATCC 48952, 120 h, read-out: GI. This is another data set of the same source.
The test system of test [10] is Penicillium crustosum. Put plainly: Antifungal activity against Penicillium crustosum assessed as color variation of hyphae at 200 ug/ml after 5 days by electron microscopy. Type of test: functional, organism-based. Summed up: as §1
Test [11] deals with Trichoderma harzianum. Put plainly: microbe, parasite or virus in culture. Conditions: (Pers.)-Tul, 120 h, read-out: GI. Type of test: functional.
The test system of test [12] is Pyricularia grisea. Put plainly: Antifungal activity against Magnaporthe grisea assessed as bleaching of hyphae at 200 ug/ml after 5 days by electron microscopy. It counts as functional, organism-based. In outline: as §1
Test [13] concerns Penicillium crustosum. As to the kind of experiment: microbe, parasite or virus in culture. Particulars: 120 h, read-out: GI. It counts as functional.
Test [14] concerns Berkeleyomyces basicola. As to the kind of experiment: microbe, parasite or virus in culture. Particulars: 120 h, read-out: GI. It counts as functional.
Test [15] concerns Pyricularia grisea. Put plainly: microbe, parasite or virus in culture. It counts as functional. Conditions: 120 h, read-out: GI. The source holds these as a separate data set.
The test system of test [16] is Trichoderma harzianum. As to the kind of experiment: microbe, parasite or virus in culture. It counts as functional. Particulars: (Pers.)-Tul, 120 h, read-out: GI. The source holds these as a separate data set.
The subject of test [17] is Botrytis cinerea. As to the kind of experiment: Antifungal activity against Botryotinia fuckeliana assessed as increased quantities of material in immediate layer of cell wall at 200 ug/ml after 5 days by electron microscopy. It counts as functional, organism-based.
The subject of test [18] is Alternaria solani. As to the kind of experiment: Antifungal activity against Alternaria solani Nees assessed as bleaching of hyphae at 200 ug/ml after 5 days by electron microscopy. It counts as functional, organism-based. Summed up: as §1
Test [19] concerns Penicillium crustosum. As to the kind of experiment: microbe, parasite or virus in culture. Particulars: 120 h, read-out: GI. Type of test: functional. This is another data set of the same source.
Test [20] concerns Botrytis cinerea. Put plainly: microbe, parasite or virus in culture. It counts as functional. Particulars: 120 h, read-out: GI. The source holds these as a separate data set.
For test [21], the system named is Trichoderma viride. As to the kind of experiment: microbe, parasite or virus in culture. It counts as functional. Particulars: 120 h, read-out: GI. This is another data set of the same source.
In test [22] the test system is Penicillium italicum. Put plainly: Antifungal activity against Penicillium italicum ATCC 48952 assessed as color variation of hyphae at 200 ug/ml after 5 days by electron microscopy. Type of test: functional, organism-based. In outline: as §1
For test [23], the system named is Botrytis cinerea. As to the kind of experiment: microbe, parasite or virus in culture. Type of test: functional. Particulars: 120 h, read-out: GI. This is another data set of the same source.
Test [24] deals with Botrytis cinerea. As to the kind of experiment: microbe, parasite or virus in culture. Type of test: functional. Particulars: 120 h, read-out: GI. This is another data set of the same source.
Test [25] deals with Alternaria solani. As to the kind of experiment: microbe, parasite or virus in culture. Conditions: 120 h, read-out: GI. It counts as functional.
For test [26], the system named is Botrytis cinerea. As to the kind of experiment: Antifungal activity against Botryotinia fuckeliana assessed as inhibition of pigmentation of hyphae at 200 ug/ml after 5 days by electron microscopy. It counts as functional, organism-based. In outline:
as §1

Test [27] concerns Botrytis cinerea. As to the kind of experiment: Antifungal activity against Botryotinia fuckeliana assessed as anamalous stratification at septa at 200 ug/ml after 5 days by electron microscopy. It counts as functional, organism-based.
Test [28] has as its system Berkeleyomyces basicola. As to the kind of experiment: microbe, parasite or virus in culture. Conditions: 120 h, read-out: GI. It counts as functional. The source holds these as a separate data set.
In test [29] the test system is Alternaria solani. As to the kind of experiment: microbe, parasite or virus in culture. Type of test: functional. Particulars: 120 h, read-out: GI. The source holds these as a separate data set.
In test [30] the test system is Pyricularia grisea. As to the kind of experiment: microbe, parasite or virus in culture. Type of test: functional. Conditions: 120 h, read-out: GI. This is another data set of the same source.
Test [31] concerns Sclerotinia minor. As to the kind of experiment: microbe, parasite or virus in culture. Conditions: 120 h, read-out: GI. It counts as functional. The source holds these as a separate data set.
The subject of test [32] is Trichoderma harzianum. Put plainly: Antifungal activity against Trichoderma harzianum (Pers.)-Tul assessed as color variation of hyphae at 200 ug/ml after 5 days by electron microscopy. Type of test: functional, organism-based. Summed up:
as §1

The values that follow come from ChEMBL document CHEMBL3045048, “Synthesis and antifungal action of new tricyclazole analogues” (2004).

SMILES strings stand for the structures. The source made the active and inactive calls. The calls are words filed in the database; no cut-off is given here.

Turning to `Cc1nn(C)c2c1sc1nncn12`, the outcome in the test with Sclerotinia minor [1], in the test on Berkeleyomyces basicola [5], with Penicillium crustosum [10], with Pyricularia grisea [12], in the test with Botrytis cinerea [17] and in the test with Alternaria solani [18] was Active. Moreover, the result in the test on Penicillium italicum [22], in the test with Botrytis cinerea [27] and in the test with Trichoderma harzianum [32] was Active. For the same compound, the inhibition of growth at 200 µg/mL in the test on Pyricularia grisea [2] stood at 59.1%; in the test on Penicillium italicum [7], 0%; in the test on Trichoderma harzianum [16], 0%; with Penicillium crustosum [19], 10%; in the test on Botrytis cinerea [20] it was 65.4%; in the test with Trichoderma viride [21], 0%. For the same compound, the inhibition of growth at 200 µg/mL in the test with Alternaria solani [25] came out at 23.4%; with Berkeleyomyces basicola [28] it was 0%; in the test with Sclerotinia minor [31], 0%. Further, the inhibition of growth at 100 µg/mL with Trichoderma viride [3] is 0%; with Botrytis cinerea [4], 28.8%; with Sclerotinia minor [6], 0%; with Penicillium italicum [9], 0%; in the test with Trichoderma harzianum [11] it was 0%; with Penicillium crustosum [13], 0%. Further, the inhibition of growth at 100 µg/mL with Berkeleyomyces basicola [14] was found to be 0%; in the test with Pyricularia grisea [15] it was 20.5%; in the test with Alternaria solani [29], 0%. Also, the figures for the inhibition of growth at 10 µg/mL with Pyricularia grisea [8] and in the test on Botrytis cinerea [24] were 12.2% and 10.8%, respectively. In addition, the inhibition of growth at 50 µg/mL in the test on Botrytis cinerea [23] came to 14.6%; with Pyricularia grisea [30], 13%. In the test on Botrytis cinerea [26], the result was inactive.

As for `Cc1cccc2sc3nncn3c12` [TRICYCLAZOLE], the inhibition of growth at 200 µg/mL in the test on Pyricularia grisea [2] turned out to be 94%; in the test on Penicillium italicum [7], 70.4%; with Trichoderma harzianum [16], 50.2%; with Penicillium crustosum [19] it was 95%; with Botrytis cinerea [20], 77.8%; in the test on Trichoderma viride [21], 60%. The figures for the inhibition of growth at 200 µg/mL with Alternaria solani [25], with Berkeleyomyces basicola [28] and in the test on Sclerotinia minor [31] were 0%, 66.6% and 0%, respectively. The inhibition of growth at 100 µg/mL was found to be 20.2% in the test on Trichoderma viride [3]; 29.6% with Botrytis cinerea [4]; 0% in the test on Sclerotinia minor [6]; 20.1% in the test on Penicillium italicum [9]; 20% in the test on Trichoderma harzianum [11]; 80.3% in the test on Penicillium crustosum [13]. The inhibition of growth at 100 µg/mL stood at 40.1% in the test on Berkeleyomyces basicola [14], 62.3% with Pyricularia grisea [15] and 0% with Alternaria solani [29]. Also, the inhibition of growth at 10 µg/mL with Pyricularia grisea [8] and in the test with Botrytis cinerea [24] was 0% in each case. Also, the values for the inhibition of growth at 50 µg/mL in the test on Botrytis cinerea [23] and in the test with Pyricularia grisea [30] were 8.3% and 24.1%, respectively.

Regarding `Cn1ncc2sc3nncn3c21`, the figures for the inhibition of growth at 200 µg/mL in the test on Pyricularia grisea [2] and with Botrytis cinerea [20] were 43.4% and 32.2%, respectively. In addition, the inhibition of growth at 100 µg/mL came out at 19.3% in the test on Botrytis cinerea [4] and 24% in the test with Pyricularia grisea [15]. Also, the inhibition of growth at 10 µg/mL with Pyricularia grisea [8] was determined as 3%; with Botrytis cinerea [24], 0%. The inhibition of growth at 50 µg/mL worked out at 4% with Botrytis cinerea [23] and 8.2% in the test on Pyricularia grisea [30].
